Among the data in the array DNA melting data of Ke et al. (doi:10.1101/2024.01.08.574731) are folding enthalpy and Tm values, retold here.

A short description of data set [1]: folding enthalpy; higher = less favourable; fluorescence melt of hairpins on a sequencing array, two-state fit. To be noted: sodium 0.088 M. A digest of the protocol: (§1)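 On a sequenced MiSeq flow cell, library hairpins with annealed Cy3 and quencher oligos were imaged for Cy3 fluorescence in 2.5 °C steps up to 60 °C, in 50 mM Na-HEPES pH 8.0, 25 mM NaCl. Normalisation used pre-quench Cy3 and control constructs. Bootstrapped two-state fits gave melting temperature and folding enthalpy, combined by inverse variance across four replicates and with fitted temperatures raised by 9.35 °C to match UV melts.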

The nature of data set [2]: melting temperature; fluorescence melt of hairpins on a sequencing array, two-state fit, raised by 9.35 °C to match UV melts. To be noted: sodium 0.088 M. A digest of the protocol: as §1

On to GCGTTGCGAAAGCATCGC (((.(((....))).))), for which, in data set [1], the folding enthalpy is -55.8 kcal/mol. Also, in data set [2], the Tm is 61.3 °C.

Consider GCGTTGCGAAAGCCACGC ((((.((....)).)))), for which the folding enthalpy in data set [1] is -36.6 kcal/mol. Also, the Tm in data set [2] was determined as 66.6 °C.

For GCGTTGCGAAAGCCTCGC (((..((....))..))), in data set [1], the folding enthalpy was -18.5 kcal/mol. For the same sequence, in data set [2], the Tm came out at 58.1 °C.

As to GCGTTGGCGAAAGCCCGC (((..(((....)))))), the folding enthalpy in data set [1] is -18.8 kcal/mol. The Tm in data set [2] was 57.3 °C.

Turning to GCGTTGGGAAACCAATGC ((.((((....)))).)), the folding enthalpy in data set [1] is -43.2 kcal/mol. In data set [2], the Tm worked out at 54.3 °C.

GCGTTGTACGC ((((...)))): the folding enthalpy in data set [1] is -19 kcal/mol. Moreover, in data set [2], the Tm stood at 65.8 °C.

GCGTTGTGACGC ((((....)))): the folding enthalpy in data set [1] was -31.6 kcal/mol. In addition, the Tm in data set [2] turned out to be 59 °C.

GCGTTTAAACGC ((((....)))): the folding enthalpy in data set [1] is -29.4 kcal/mol. Further, the Tm in data set [2] is 54.7 °C.

In the case of GCGTTTCCGAAAGGACGC (((..(((....)))))), in data set [1], the folding enthalpy was -24.5 kcal/mol. The Tm in data set [2] was 49.7 °C.

Consider GCGTTTCGAAAGAACCGC (((.(((....))).))), for which the folding enthalpy in data set [1] was -39.8 kcal/mol. In addition, the Tm in data set [2] was 52.4 °C.

GCGTTTCGACGC ((((....)))): in data set [1], the folding enthalpy is -28.6 kcal/mol. Besides, the Tm in data set [2] is 55.9 °C.

For GCGTTTGTACGC ((((....)))), the folding enthalpy in data set [1] is -25.4 kcal/mol. The Tm in data set [2] was 54.9 °C.

On to GCGTTTTCGAAAGAACGC (((..(((....)))))), for which the folding enthalpy in data set [1] was -32 kcal/mol. In addition, in data set [2], the Tm is 49.6 °C.

Regarding GCTAAACGAAAGTTAAGC (((.(((....))).))), the folding enthalpy in data set [1] was -29.1 kcal/mol. In addition, in data set [2], the Tm was 44.3 °C.

For GCTAAATCGAAAGATAGC (((..(((....)))))), the folding enthalpy in data set [1] is -18.4 kcal/mol. In addition, in data set [2], the Tm was determined as 33.9 °C.

Take GCTAACCGAAAGGTAAGC (((.(((....))).))): the folding enthalpy in data set [1] is -30.8 kcal/mol. Besides, the Tm in data set [2] came out at 52.1 °C.

Take GCTAACGAAAGTTCAAGC ((((((....)))..))): the folding enthalpy in data set [1] is -12.5 kcal/mol. In data set [2], the Tm came to 30.9 °C.

Regarding GCTAACGAAAGTTCAGC ((((((....))).))), the folding enthalpy in data set [1] is -21.8 kcal/mol. In addition, the Tm in data set [2] was found to be 39 °C.

In the case of GCTAACGAAAGTTGAGC ((((((....))).))), in data set [1], the folding enthalpy is -26.1 kcal/mol. In addition, in data set [2], the Tm is 41.5 °C.

On to GCTAACGAAAGTTTCAGC ((((((....)))..))), for which, in data set [1], the folding enthalpy was -14.2 kcal/mol. In addition, the Tm in data set [2] came to 29.7 °C.

With GCTAACGGAAACGTTAAC (.(((((....))))).), the folding enthalpy in data set [1] is -16.1 kcal/mol. The Tm in data set [2] was determined as 34.8 °C.

Regarding GCTAACGGAAACGTTGGC ((.((((....)))).)), in data set [1], the folding enthalpy was -36.1 kcal/mol. Moreover, in data set [2], the Tm stood at 52.6 °C.

Regarding GCTAAGAAATTAGC (((((....))))), the folding enthalpy in data set [1] was -16.8 kcal/mol. In data set [2], the Tm is 39.5 °C.

In the case of GCTAAGCGAAAGCATCGC ((.(.((....)).).)), the folding enthalpy in data set [1] is -11.1 kcal/mol. Moreover, the Tm in data set [2] was 30.7 °C.

For GCTAAGCGAAAGCCGAGC (((..((....))..))), the folding enthalpy in data set [1] was -19.1 kcal/mol. In addition, the Tm in data set [2] was found to be 42.2 °C.

For the sequence GCTAAGCGAAAGCGTTGC ((.(.((....)).).)), the folding enthalpy in data set [1] is -20 kcal/mol. Also, in data set [2], the Tm amounted to 53.4 °C.

Regarding GCTAAGCGAAAGCTTCGC ((.((((....)))).)), in data set [1], the folding enthalpy was -20.9 kcal/mol. Moreover, the Tm in data set [2] was 53.8 °C.

Regarding GCTAATCGAAAGATAGC (((.(((....)))))), in data set [1], the folding enthalpy is -26.4 kcal/mol. In data set [2], the Tm stood at 44.6 °C.

For GCTAATCGAAAGATCAGC (((.(((....))).))), the folding enthalpy in data set [1] was -29.4 kcal/mol. The Tm in data set [2] was 41.2 °C.

For GCTAATGGAAACACTAGC ((((.((....)).)))), the folding enthalpy in data set [1] was -23.9 kcal/mol. Moreover, in data set [2], the Tm was determined as 31.2 °C.

Turning to GCTAATGGAAACATTGGC ((.((((....)))).)), the folding enthalpy in data set [1] is -41.2 kcal/mol. For the same sequence, the Tm in data set [2] was 45.6 °C.

GCTACCGAAAGGTAGAGC ((((((....)))..))): in data set [1], the folding enthalpy was -19.1 kcal/mol. In data set [2], the Tm came out at 53.7 °C.

GCTACCGAAAGGTCCAGC ((((((....)))..))): the folding enthalpy in data set [1] is -11.4 kcal/mol. Further, in data set [2], the Tm came out at 29 °C.

Take GCTACCGAAAGGTTAGC ((((((....))).))): the folding enthalpy in data set [1] is -28 kcal/mol. Besides, in data set [2], the Tm was 52.7 °C.

On to GCTACCGGAAACAGTAGC (((((.(....).))))), for which, in data set [1], the folding enthalpy was -34.3 kcal/mol. Also, in data set [2], the Tm is 40.6 °C.

As for GCTACGACGAAAGTCAGC (((..(((....)))))), the folding enthalpy in data set [1] is -17 kcal/mol. In addition, the Tm in data set [2] came to 37 °C.

As for GCTACGCGAAAGCCAAGC (((..((....))..))), the folding enthalpy in data set [1] was -13.3 kcal/mol. Besides, the Tm in data set [2] amounted to 34.9 °C.

With GCTACGCGAAAGCCTCGC ((.(.((....)).).)), the folding enthalpy in data set [1] was -7.35 kcal/mol. The Tm in data set [2] came to 18.1 °C.

In the case of GCTACGCGAAAGCTCAGC (((..((....))..))), the folding enthalpy in data set [1] was -13.1 kcal/mol. For the same sequence, the Tm in data set [2] worked out at 37 °C.

As to GCTACGGCGAAAGCCAGC (((..(((....)))))), the folding enthalpy in data set [1] is -13.3 kcal/mol. Besides, the Tm in data set [2] was 42.9 °C.

As for GCTACTCCGAAAGGAAGC (((..(((....)))))), the folding enthalpy in data set [1] was -17.9 kcal/mol. Further, in data set [2], the Tm came out at 30.1 °C.

As for GCTACTCGAAAGAGAAGC (((.(((....))).))), the folding enthalpy in data set [1] is -28.6 kcal/mol. Further, the Tm in data set [2] worked out at 50.4 °C.

As for GCTACTCGAAAGAGCAGC (((.(((....))).))), the folding enthalpy in data set [1] is -37.7 kcal/mol. Moreover, the Tm in data set [2] amounted to 49.6 °C.

As for GCTACTGAAAAGTAGC ((((((....)))))), the folding enthalpy in data set [1] was -35.1 kcal/mol. Further, the Tm in data set [2] is 56.7 °C.

Turning to GCTACTGGAAACAGCAGC (((.(((....))).))), the folding enthalpy in data set [1] was -28.7 kcal/mol. Further, in data set [2], the Tm is 44.7 °C.

On to GCTAGAGGAAACTTTAGC ((((.((....)).)))), for which, in data set [1], the folding enthalpy is -20.8 kcal/mol. The Tm in data set [2] came to 35 °C.

As to GCTAGCGAAAGCTAAAGC ((((((....)))..))), in data set [1], the folding enthalpy is -19.1 kcal/mol. Besides, the Tm in data set [2] was determined as 46 °C.

As for GCTAGCGAAAGCTACAGC ((((((....)))..))), the folding enthalpy in data set [1] is -15.5 kcal/mol. For the same sequence, the Tm in data set [2] is 39.6 °C.

As for GCTAGCGAAAGCTTGAGC ((((((....)))..))), the folding enthalpy in data set [1] is -13.5 kcal/mol. The Tm in data set [2] worked out at 41.2 °C.

GCTAGGCGAAAGCACAGC (((..((....))..))): the folding enthalpy in data set [1] was -19.4 kcal/mol. Also, in data set [2], the Tm was 46.3 °C.

For the sequence GCTAGGCGAAAGCAGAGC (((..((....))..))), the folding enthalpy in data set [1] is -23.5 kcal/mol. In data set [2], the Tm was 53.3 °C.

For GCTAGGCGAAAGCATAGC ((((.((....)).)))), in data set [1], the folding enthalpy is -32.7 kcal/mol. Besides, in data set [2], the Tm was 64.6 °C.

Take GCTAGGCGAAAGCATCGC ((.(.((....)).).)): the folding enthalpy in data set [1] was -15.9 kcal/mol. For the same sequence, in data set [2], the Tm was found to be 38 °C.

In the case of GCTAGGCGAAAGCATGGC ((.(.((....)).).)), the folding enthalpy in data set [1] is -20.7 kcal/mol. Besides, the Tm in data set [2] was 50.1 °C.

For GCTAGGCGAAAGCCCTGC ((..(((....)))..)), the folding enthalpy in data set [1] was -12.3 kcal/mol. Besides, in data set [2], the Tm came out at 39.8 °C.
